Activity calls are given as the source filed them. The rule behind the calls is not given here. Where only a bound is given, the exact number is not on record here.

The nature of experiment [1]: In vivo inhibition of PAT1 in intestinal closed-loop CD-1 mouse model harboring CFTR delF508/delF508 mutant assessed as reduction in loop fluid volume in ileum measured for 30 mins. Type of experiment: functional. To be noted: 0.5 h. The procedure, abridged:
(§1)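 Mice (wild-type CD1 or homozygous F508del CF, 10-16 wk, both sexes) fasted 24 h with free access to 5% dextrose water. Under isoflurane at 36-38 °C, 2-3 ileal loops (2-3 cm) were tied off and injected with 100 µL PBS pH 7.4 containing 30 µM inhibitor, 10 µM tenapanor or 0.1% DMSO vehicle. Loops removed at 0 or 30 min in separate mice; length and weight measured for fluid absorption. One-way ANOVA with Newman-Keuls.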

Experiment [2] can be described thus: In vivo inhibition of PAT1 in intestinal closed-loop CD-1 mouse model assessed as reduction in loop weight/length ratio in ileum measured for 30 mins. To be noted: 0.5 h. Type of experiment: functional. The procedure, abridged:
as §1

Experiment [3] concerns the target T1, Anoctamin-1 (Homo sapiens) (UniProt Q5XXA6).
T1 sequence (whole entry): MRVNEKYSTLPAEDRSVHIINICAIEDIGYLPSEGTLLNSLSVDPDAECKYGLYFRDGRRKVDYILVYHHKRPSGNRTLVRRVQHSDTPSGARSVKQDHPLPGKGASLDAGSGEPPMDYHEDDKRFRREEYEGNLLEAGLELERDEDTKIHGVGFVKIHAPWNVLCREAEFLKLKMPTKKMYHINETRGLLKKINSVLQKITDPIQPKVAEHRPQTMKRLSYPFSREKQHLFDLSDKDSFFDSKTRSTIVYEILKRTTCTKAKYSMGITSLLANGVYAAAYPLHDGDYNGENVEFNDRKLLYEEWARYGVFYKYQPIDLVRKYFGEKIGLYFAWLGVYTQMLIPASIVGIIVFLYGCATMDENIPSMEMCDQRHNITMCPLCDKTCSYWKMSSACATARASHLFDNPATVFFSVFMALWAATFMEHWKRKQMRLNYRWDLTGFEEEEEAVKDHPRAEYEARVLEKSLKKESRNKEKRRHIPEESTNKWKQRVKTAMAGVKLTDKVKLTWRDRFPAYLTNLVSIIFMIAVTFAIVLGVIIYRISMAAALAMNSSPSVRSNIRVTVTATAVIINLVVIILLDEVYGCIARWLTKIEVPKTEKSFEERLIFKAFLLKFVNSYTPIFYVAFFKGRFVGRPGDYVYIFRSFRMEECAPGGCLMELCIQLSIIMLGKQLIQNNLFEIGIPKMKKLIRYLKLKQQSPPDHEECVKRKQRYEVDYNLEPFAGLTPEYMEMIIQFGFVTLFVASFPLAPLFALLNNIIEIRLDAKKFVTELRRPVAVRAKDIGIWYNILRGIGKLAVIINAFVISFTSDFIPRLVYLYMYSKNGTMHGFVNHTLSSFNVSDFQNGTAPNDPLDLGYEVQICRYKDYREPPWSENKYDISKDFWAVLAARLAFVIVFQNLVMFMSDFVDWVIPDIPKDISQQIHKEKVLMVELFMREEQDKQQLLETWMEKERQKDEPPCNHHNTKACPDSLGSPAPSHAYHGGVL
The experiment in a line: Inhibition of TMEM16A (unknown origin).

Another experiment concerns Mus musculus. The experiment in a line: In vivo inhibition of PAT1 in intestinal closed-loop CD-1 mouse model assessed as reduction in loop fluid volume in ileum measured for 30 mins. It is filed as functional, organism-based. An outline of the steps:
as §1

Experiment [4] addresses Cystic fibrosis transmembrane conductance regulator (Homo sapiens) (UniProt P13569). The experiment in a line: Inhibition of CFTR (unknown origin).
Experiment [5] addresses T2, Solute carrier family 26 member 9 (Homo sapiens) (UniProt Q7LBE3).
T2 sequence (whole entry): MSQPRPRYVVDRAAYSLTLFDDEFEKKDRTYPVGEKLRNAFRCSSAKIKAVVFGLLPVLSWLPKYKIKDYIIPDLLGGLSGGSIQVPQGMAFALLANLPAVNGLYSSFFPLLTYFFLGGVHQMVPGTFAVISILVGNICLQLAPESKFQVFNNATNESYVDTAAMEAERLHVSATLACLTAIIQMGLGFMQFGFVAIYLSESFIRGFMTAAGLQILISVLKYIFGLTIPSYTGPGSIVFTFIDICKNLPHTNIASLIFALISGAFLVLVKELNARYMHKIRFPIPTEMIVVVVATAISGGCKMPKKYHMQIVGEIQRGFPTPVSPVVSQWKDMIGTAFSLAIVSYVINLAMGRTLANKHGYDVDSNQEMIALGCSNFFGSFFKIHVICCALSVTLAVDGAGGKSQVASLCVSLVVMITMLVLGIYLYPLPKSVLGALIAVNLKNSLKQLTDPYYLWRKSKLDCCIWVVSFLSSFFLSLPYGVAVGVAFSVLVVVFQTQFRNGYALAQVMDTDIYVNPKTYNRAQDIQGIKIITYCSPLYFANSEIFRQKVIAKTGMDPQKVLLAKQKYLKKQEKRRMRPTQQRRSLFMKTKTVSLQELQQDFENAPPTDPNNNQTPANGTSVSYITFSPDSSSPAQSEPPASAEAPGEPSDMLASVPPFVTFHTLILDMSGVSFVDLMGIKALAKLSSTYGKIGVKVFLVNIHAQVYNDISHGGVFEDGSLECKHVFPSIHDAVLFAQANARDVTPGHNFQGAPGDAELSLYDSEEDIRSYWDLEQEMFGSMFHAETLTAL
Put plainly: Inhibition of SLC26A9 (unknown origin) expressed in rat FRT cells coexpressing YFP halide-sensing protein assessed as iodide-chloride exchange at 25 uM incubated for 2 sec by fluorescence quenching analysis. It is filed as cell-based.

Sequence of Cystic fibrosis transmembrane conductance regulator (Homo sapiens) (P13569 whole entry, looked up): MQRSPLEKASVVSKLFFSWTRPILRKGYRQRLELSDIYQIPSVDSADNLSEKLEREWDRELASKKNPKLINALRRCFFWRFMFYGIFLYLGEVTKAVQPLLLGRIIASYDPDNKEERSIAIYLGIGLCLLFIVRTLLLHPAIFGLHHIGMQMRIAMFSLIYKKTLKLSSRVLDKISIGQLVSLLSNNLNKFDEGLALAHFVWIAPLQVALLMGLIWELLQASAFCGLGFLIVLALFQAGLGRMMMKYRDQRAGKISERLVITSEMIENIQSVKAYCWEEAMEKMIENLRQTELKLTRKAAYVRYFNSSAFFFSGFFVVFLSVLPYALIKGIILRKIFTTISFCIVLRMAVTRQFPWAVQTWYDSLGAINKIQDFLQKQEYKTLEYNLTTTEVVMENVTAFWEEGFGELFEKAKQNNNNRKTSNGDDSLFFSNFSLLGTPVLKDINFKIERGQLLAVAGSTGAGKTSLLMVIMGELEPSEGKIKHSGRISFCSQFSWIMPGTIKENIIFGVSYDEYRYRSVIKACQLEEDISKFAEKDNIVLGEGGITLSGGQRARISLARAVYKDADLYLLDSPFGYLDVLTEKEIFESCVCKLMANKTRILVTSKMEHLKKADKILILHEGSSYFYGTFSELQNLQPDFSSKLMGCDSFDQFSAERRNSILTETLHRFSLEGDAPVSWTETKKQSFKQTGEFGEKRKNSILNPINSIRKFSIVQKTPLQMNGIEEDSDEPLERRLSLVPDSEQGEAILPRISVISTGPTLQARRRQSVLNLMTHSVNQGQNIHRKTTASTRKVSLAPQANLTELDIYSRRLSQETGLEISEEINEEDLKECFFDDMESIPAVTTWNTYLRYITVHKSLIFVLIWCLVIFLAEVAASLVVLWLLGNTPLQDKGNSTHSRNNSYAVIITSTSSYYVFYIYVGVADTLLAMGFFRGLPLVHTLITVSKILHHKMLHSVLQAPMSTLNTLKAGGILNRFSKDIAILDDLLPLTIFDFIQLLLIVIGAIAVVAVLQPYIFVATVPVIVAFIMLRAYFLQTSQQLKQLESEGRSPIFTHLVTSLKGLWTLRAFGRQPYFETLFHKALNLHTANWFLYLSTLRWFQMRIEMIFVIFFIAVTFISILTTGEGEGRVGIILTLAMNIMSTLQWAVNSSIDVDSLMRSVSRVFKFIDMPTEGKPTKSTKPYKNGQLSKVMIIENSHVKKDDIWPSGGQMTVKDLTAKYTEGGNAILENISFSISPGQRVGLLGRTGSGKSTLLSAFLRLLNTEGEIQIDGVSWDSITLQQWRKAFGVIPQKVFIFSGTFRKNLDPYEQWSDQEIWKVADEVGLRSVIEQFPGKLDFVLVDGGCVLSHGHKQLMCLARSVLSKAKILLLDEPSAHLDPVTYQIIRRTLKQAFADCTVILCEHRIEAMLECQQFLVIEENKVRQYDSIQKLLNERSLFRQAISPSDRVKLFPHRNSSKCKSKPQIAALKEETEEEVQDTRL

With `CCOC(=O)c1nc(N(C)Cc2ccccc2)c2c(C)noc2n1`, the “inhibition (INH)” value in experiment [1] and in experiment [2] was above 90% each time. Besides, the inhibition result in experiment [3], in experiment [4] and in experiment [5] was “inactive” each time. Besides, the inhibition result in the experiment with Mus musculus was “Active”.

Source of the values: ChEMBL document CHEMBL5329211, “Selective isoxazolopyrimidine PAT1 (SLC26A6) inhibitors for therapy of intestinal disorders” (RSC Med Chem, 2023).
